Measurements reported in ChEMBL document CHEMBL1140903, “Reactions of functionalized sulfonamides: application to lowering the lipophilicity of cytosolic phospholipase A2alpha inhibitors” (J Med Chem, 2009).
Values belong to the compound of their own block, whether it stands above or below them. Activity calls are given as the source filed them. The calls are words filed in the database; no cut-off is given here.

What was measured:
[1] = molecular target: T1, Cytosolic phospholipase A2 (Homo sapiens, UniProt P47712); test: Inhibition of human cytosolic PLA2alpha by GLU micelle assay
T1 sequence (P47712 whole entry): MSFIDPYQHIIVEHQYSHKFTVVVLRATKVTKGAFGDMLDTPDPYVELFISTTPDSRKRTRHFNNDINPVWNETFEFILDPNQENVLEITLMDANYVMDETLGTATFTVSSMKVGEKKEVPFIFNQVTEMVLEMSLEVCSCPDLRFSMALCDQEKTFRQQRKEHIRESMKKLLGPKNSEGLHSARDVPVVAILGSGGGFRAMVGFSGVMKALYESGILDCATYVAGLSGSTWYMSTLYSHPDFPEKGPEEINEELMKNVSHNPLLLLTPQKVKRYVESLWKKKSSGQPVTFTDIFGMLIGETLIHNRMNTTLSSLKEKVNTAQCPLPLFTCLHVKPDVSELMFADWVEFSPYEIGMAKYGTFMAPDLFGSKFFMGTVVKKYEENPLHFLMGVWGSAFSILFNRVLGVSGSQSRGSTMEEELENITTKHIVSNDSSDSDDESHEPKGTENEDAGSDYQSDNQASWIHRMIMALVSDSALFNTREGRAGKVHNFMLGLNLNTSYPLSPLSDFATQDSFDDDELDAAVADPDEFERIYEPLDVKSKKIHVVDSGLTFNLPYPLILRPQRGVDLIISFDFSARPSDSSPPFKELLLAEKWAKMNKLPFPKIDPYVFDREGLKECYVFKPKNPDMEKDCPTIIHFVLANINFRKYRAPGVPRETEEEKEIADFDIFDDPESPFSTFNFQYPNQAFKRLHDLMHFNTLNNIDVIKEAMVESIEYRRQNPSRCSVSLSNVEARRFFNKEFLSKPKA
Summary of the method: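 Purified human cPLA2α with the substrate 7-hydroxycoumarinyl-γ-linolenate (GLU), presented in micelles containing a high concentration of detergent and lipid. IC50 is taken from at least two runs, each run the mean of duplicate assays.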

[2] = tested on: Blood; test: Inhibition of A23187-induced TBX2 release in Sprague-Dawley rat whole blood; assay type: functional, tissue-based
Summary of the method: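 Rat whole blood is stimulated with calcium ionophore A23187, and thromboxane B2 is the read-out (cPLA2α- and COX-1-dependent). IC50 is taken from at least two runs, each run the mean of triplicate assays.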

[3] = tested on: MC9; test: Inhibition of IgE-specific antigen-induced LBT4 release in mouse MC9 cells at […]
[4] = tested on: MC9; test: Inhibition of IgE-specific antigen-induced PGF2alpha release in mouse MC9 cells at […]
[5] = tested on: MC9; test: Inhibition of arachidonic acid-induced PGF2-alpha release in mouse MC9 cells at 1.0 uM
[6] = tested on: Blood; test: Inhibition of A23187-induced TBX2 release in human whole blood at 10 uM; assay type: functional
[7] = tested on: MC9; test: Inhibition of IgE-specific antigen-induced LBT4 release in mouse MC9 cells at 1.0 uM
[8] = tested on: MC9; test: Inhibition of IgE-specific antigen-induced PGF2-alpha release in mouse MC9 cells at 1.0 uM
[9] = tested on: MC9; test: Inhibition of IgE-specific antigen-induced PGF2alpha release in rat MC9 cells at 0.20 uM; details: Mus musculus, MC9, read-out: INH
[10] = tested on: Rattus norvegicus; test: Antiinflammatory activity against carrageenan-induced paw edema in Sprague-Dawley rat at 10 mg/kg, iv; details: read-out: INH
[11] = tested on: MC9; test: cells; details: Mus musculus, MC9, read-out: INH
[12] = tested on: MC9; test: Inhibition of arachidonic acid-induced PGF2-alpha release in mouse MC9 cells
[13] = tested on: MC9; test: Inhibition of IgE-specific antigen-induced PGF2-alpha release in mouse MC9 cells
[14] = tested on: MC9; test: Inhibition of IgE-specific antigen-induced LBT4 release in mouse MC9 cells at […]; remark: listed apart in the source
[15] = tested on: Rattus norvegicus; test: Antiinflammatory activity against carrageenan-induced paw edema in Sprague-Dawley rat at 15 mg/kg, iv; assay type: functional
Summary of the method: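 Rat carrageenan paw edema after iv dosing in 50/50 PEG/DMSO, with paw swelling assessed 3 h after dosing. Groups of 10 animals; naproxen was used to define maximal % inhibition.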

[16] = tested on: Rattus norvegicus; test: Plasma concentration in carrageenan-induced paw edema Sprague-Dawley rat model at 15 mg/kg, iv; details: in vivo
[17] = tested on: MC9; test: Inhibition of IgE-specific antigen-induced PGF2-alpha release in rat MC9 cells at 0.0005 uM; assay type: functional; details: Mus musculus
[18] = tested on: MC9; test: Inhibition of arachidonic acid-induced PGF2-alpha release in rat MC9 cells at 0.0005 uM; assay type: functional; details: Mus musculus
[19] = tested on: MC9; test: Inhibition of arachidonic acid-induced PGF2alpha release in mouse MC9 cells at 0.30 uM
[20] = tested on: MC9; test: Inhibition of IgE-specific antigen-induced PGF2-alpha release in mouse MC9 cells at 0.40 uM
[21] = tested on: Blood; test: Inhibition of A23187-induced TBX2 release in human whole blood; assay type: functional, tissue-based
Summary of the method: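 Human whole blood is stimulated with calcium ionophore A23187 at a higher concentration than in the rat whole blood assay. Thromboxane production is the read-out.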

[22] = tested on: MC9; test: Inhibition of IgE-specific antigen-induced LBT4 release in mouse MC9 cells at 0.333 uM

- IC50 [1]: 0.35 µM
- IC50 [2]: 3.2 µM
Structure (SMILES): NC(=O)C1CCCN1CCS(=O)(=O)NCCc1c(CCOc2ccc(C(=O)O)cc2)c2cc(Cl)ccc2n1C(c1ccccc1)c1ccccc1 (single isomer, unassigned)
- inhibition at 0.33 µM at […] [3]: 41%
- inhibition at 0.33 µM at […] [4]: 41%
- inhibition at 1 µM [5]: 8%

- IC50 [1]: 0.04 µM
- IC50 [2]: 0.07 µM
- concentration [16]: 5.3 µM
Structure (SMILES): O=C(O)c1ccc(CCCc2c(CCNS(=O)(=O)Cc3ccc(Cl)c(Cl)c3)n(C(c3ccccc3)c3ccccc3)c3ccc(Cl)cc23)cc1 [EFIPLADIB]
- inhibition in vivo at 15 mg/kg [15]: 51%

- IC50 [1]: 0.38 µM
- IC50 [2]: 0.45 µM
- IC50 [21]: 2 µM
Structure (SMILES): O=C(O)c1ccc(OCCc2c(CCNS(=O)(=O)CCn3ncnn3)n(C(c3ccccc3)c3ccccc3)c3ccc(Cl)cc23)cc1
- inhibition at 0.33 µM at […] [4]: 71%
- inhibition at 1 µM [5]: 4%
- inhibition at 0.333 µM [22]: 80%

The next lines start with the compound.

Structure (SMILES): O=C(O)c1ccc(OCCc2c(CCNS(=O)(=O)CCn3cnnn3)n(C(c3ccccc3)c3ccccc3)c3ccc(Cl)cc23)cc1
- IC50 [1]: 0.47 µM
- IC50 [2]: 5.6 µM
- inhibition at 10 µM [6]: < 25%
- inhibition at 1 µM [7]: 59%
- inhibition at 1 µM [5]: -5%
- inhibition at 1 µM [8]: 19%

Structure (SMILES): COc1ccc2cc([C@H](C)C(=O)O)ccc2c1 [NAPROXEN]
- inhibition at 0.2 µM [9]: 50%
- inhibition in vivo at 10 mg/kg [10]: 50%
- inhibition at […] [11]: 50%

Structure (SMILES): CC(c1cc2ccccc2s1)N(O)C(N)=O (stereo unspecified) [ZILEUTON]
- Activity [12]: inactive
- Activity [13]: inactive
- inhibition at 0.55 µM at […] [14]: 50%

Structure (SMILES): Cc1ccc(-c2cc(C(F)(F)F)nn2-c2ccc(S(N)(=O)=O)cc2)cc1 [CELECOXIB]
- inhibition at 0.0005 µM [17]: 79%
- inhibition at 0.0005 µM [18]: 79%
- inhibition at 0.3 µM [19]: 50%
- inhibition at 0.4 µM [20]: 50%
